Experimental findings from ChEMBL document CHEMBL3588770, “Novel spirohydantoin derivative as a potent multireceptor-active antipsychotic and antidepressant agent” (Bioorg Med Chem, 2015) are described below.

Usually inhibition stands for the relative decrease from the control value, in per cent.

Assay [1] concerns the target D(2) dopamine receptor (Homo sapiens) (UniProt P14416). The assay can be described thus: Antagonist activity at human recombinant D2 receptor expressed in HEK293 cells assessed as inhibition of dopamine-induced response at 1 uM. The format is cell-based. In outline:
(§1)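 Functional assays run by a contract lab on CHO or HEK-293 cells stably expressing the human receptor. Read-out was intracellular cAMP, IP1 or Ca2+ release. A single test concentration of 1.0E-06 was used, in duplicate. Data are mean % of the control response.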

The target in assay [2] is 5-hydroxytryptamine receptor 6 (Homo sapiens) (UniProt P50406). The assay can be described thus: Displacement of [3H]LSD from human 5HT6 receptor expressed in CHO cells at 1 uM by scintillation counting analysis. The format is cell-based. In outline:
(§2)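 Extended binding screen run by a contract lab. Receptors were cloned human: 5-HT1A, 5-HT2A, 5-HT2C and H1 in HEK-293 cells; D1, α1, α2C and M3 in CHO cells; 5-HT6/7 and D2/3/4 in CHO cells. Radioligand displacement was done at a single 1.0E-06 concentration in duplicate. Results are mean % inhibition of control specific binding.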
In general terms: Displacement assays read how much labelled ligand stays bound in the presence of the test substance.

Assay [3] deals with Histamine H1 receptor (Homo sapiens) (UniProt P35367). Description: Antagonist activity at human recombinant H1 receptor expressed in HEK-293 cells assessed as inhibition of histamine-induced intracellular Ca2+ release at 1 uM by fluorimetry. The format is functional, cell-based. Particulars: HEK293. In outline: as §1
The target in assay [4] is T1, Adrenergic receptor alpha-1 (Homo sapiens) (UniProt P35348+P25100+P35368). Description: Agonist activity at human recombinant alpha1 adrenoceptor expressed in CHO cells at 1 uM. The format is cell-based. In outline:
as §1

For assay [5], the target named is 5-hydroxytryptamine receptor 2A (Homo sapiens) (UniProt P28223). Description: Agonist activity at human recombinant 5HT2A receptor expressed in HEK293 cells assessed as intracellular IP1 release at 1 uM by HTRF assay. The format is functional, cell-based. In outline: as §1
For orientation: Time-resolved FRET reads energy transfer from a long-lived donor to a nearby acceptor.

In assay [6] the target is T2, 5-hydroxytryptamine receptor 1A (Homo sapiens) (UniProt P08908).
T2 sequence (whole entry): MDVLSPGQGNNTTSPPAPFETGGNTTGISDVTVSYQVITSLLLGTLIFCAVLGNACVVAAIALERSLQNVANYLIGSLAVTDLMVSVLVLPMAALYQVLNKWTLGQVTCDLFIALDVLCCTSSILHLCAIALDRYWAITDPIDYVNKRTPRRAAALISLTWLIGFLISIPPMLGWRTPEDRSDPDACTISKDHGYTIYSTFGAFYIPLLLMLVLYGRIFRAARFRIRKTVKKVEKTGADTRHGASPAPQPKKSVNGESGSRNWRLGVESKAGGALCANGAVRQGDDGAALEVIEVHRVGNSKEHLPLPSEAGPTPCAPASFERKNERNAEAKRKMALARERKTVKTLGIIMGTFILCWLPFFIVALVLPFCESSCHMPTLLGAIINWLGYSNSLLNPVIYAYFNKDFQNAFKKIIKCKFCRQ
Description: Agonist activity at human recombinant 5HT1A receptor expressed in HEK293 cells at 1 uM. The format is cell-based. In outline:
as §1

Assay [7] addresses 5-hydroxytryptamine receptor 7 (Homo sapiens) (UniProt P34969). The assay can be described thus: Displacement of [3H]LSD from human 5HT7 receptor expressed in CHO cells at 1 uM by scintillation counting analysis. The format is cell-based. In outline: as §2
For assay [8], the target named is D(3) dopamine receptor (Homo sapiens) (UniProt P35462). The assay can be described thus: Displacement of [3H]methylspiperione from human D3 receptor expressed in CHO cells at 1 uM by scintillation counting analysis. The format is cell-based. In outline: as §2
Assay [9] concerns the target D(2) dopamine receptor (Homo sapiens) (UniProt P14416). Description: Displacement of [3H]methylspiperione from human D2 receptor expressed in CHO cells at 1 uM by scintillation counting analysis. The format is cell-based. In outline:
as §2

The target in assay [10] is 5-hydroxytryptamine receptor 2A (Homo sapiens) (UniProt P28223). Description: Displacement of [3H]ketanserin from human cloned 5HT2A receptor expressed in HEK293 cells at 1uM by scintillation counting analysis. The format is cell-based. In outline: as §2
Assay [11] concerns the target D(3) dopamine receptor (Homo sapiens) (UniProt P35462). Description: Antagonist activity at human recombinant D3 receptor expressed in CHO cells assessed as inhibition of dopamine-induced intracellular cAMP release at 1 uM by HTRF method. The format is functional, cell-based. In outline:
as §1

Assay [12] deals with T2, 5-hydroxytryptamine receptor 1A (Homo sapiens). The assay can be described thus: Displacement of [3H]-8-OH-DPAT from human cloned 5HT1A receptor expressed in HEK293 cells at 1 uM by scintillation counting analysis. The format is cell-based. In outline: as §2
Assay [13] has as its target T1, Adrenergic receptor alpha-1 (Homo sapiens). Description: Antagonist activity at human recombinant alpha1 adrenoceptor expressed in CHO cells assessed as inhibition of agonist induced response at 1 uM. The format is cell-based. In outline: as §1
In assay [14] the target is 5-hydroxytryptamine receptor 7 (Homo sapiens) (UniProt P34969). The assay can be described thus: Agonist activity at human recombinant 5HT7 receptor expressed in CHO cells assessed as intracellular cAMP release at 1 uM by HTRF assay. The format is functional, cell-based. In outline: as §1
In assay [15] the target is T3, Alpha-2C adrenergic receptor (Homo sapiens) (UniProt P18825).
T3 sequence (whole entry): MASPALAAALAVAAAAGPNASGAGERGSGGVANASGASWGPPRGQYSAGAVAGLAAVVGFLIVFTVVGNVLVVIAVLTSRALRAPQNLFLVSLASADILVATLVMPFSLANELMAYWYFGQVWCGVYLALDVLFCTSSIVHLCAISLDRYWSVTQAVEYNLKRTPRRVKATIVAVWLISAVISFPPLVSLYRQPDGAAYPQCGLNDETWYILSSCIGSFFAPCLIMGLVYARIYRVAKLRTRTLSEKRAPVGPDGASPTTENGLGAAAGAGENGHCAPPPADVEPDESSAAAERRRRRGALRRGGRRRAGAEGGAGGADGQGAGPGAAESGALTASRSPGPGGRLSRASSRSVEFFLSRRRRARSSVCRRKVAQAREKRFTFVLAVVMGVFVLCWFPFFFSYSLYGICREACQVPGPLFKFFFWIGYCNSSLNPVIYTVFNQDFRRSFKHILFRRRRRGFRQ
Description: Agonist activity at human recombinant alpha2C adrenoceptor expressed in CHO cells assessed as intracellular cAMP release at 1 uM by HTRF assay. The format is functional, cell-based. In outline:
as §1

In assay [16] the target is T4, D(4) dopamine receptor (Homo sapiens) (UniProt P21917).
T4 sequence (whole entry): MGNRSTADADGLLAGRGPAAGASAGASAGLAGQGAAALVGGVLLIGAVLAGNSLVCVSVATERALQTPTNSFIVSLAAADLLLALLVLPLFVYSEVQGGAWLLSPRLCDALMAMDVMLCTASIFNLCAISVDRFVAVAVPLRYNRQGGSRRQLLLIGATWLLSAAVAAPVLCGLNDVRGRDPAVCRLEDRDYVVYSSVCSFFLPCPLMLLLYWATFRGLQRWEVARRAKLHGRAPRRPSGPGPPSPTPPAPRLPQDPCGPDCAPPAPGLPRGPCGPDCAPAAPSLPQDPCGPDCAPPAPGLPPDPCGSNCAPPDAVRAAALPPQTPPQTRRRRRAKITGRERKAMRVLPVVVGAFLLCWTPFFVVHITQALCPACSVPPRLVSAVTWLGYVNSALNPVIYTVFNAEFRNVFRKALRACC
Description: Antagonist activity at human recombinant D4 receptor expressed in CHO cells assessed as inhibition of dopamine-induced intracellular cAMP release at 1 uM by HTRF method. The format is functional, cell-based. In outline:
as §1

In assay [17] the target is T2, 5-hydroxytryptamine receptor 1A (Homo sapiens). Description: Antagonist activity at human recombinant 5HT1A receptor expressed in HEK293 cells assessed as inhibition of 8-OH-DPAT-induced response at 1 uM. The format is cell-based. In outline: as §1
Assay [18] addresses T3, Alpha-2C adrenergic receptor (Homo sapiens). Description: Antagonist activity at human recombinant alpha2C adrenoceptor expressed in CHO cells assessed as inhibition of epinephrine-induced intracellular cAMP release at 1 uM by HTRF assay. The format is functional, cell-based. In outline:
as §1

The target in assay [19] is D(2) dopamine receptor (Homo sapiens) (UniProt P14416). Description: Agonist activity at human recombinant D2 receptor expressed in HEK293 cells at 1 uM. The format is cell-based. In outline:
as §1

Chain of D(2) dopamine receptor (Homo sapiens) (P14416 whole entry): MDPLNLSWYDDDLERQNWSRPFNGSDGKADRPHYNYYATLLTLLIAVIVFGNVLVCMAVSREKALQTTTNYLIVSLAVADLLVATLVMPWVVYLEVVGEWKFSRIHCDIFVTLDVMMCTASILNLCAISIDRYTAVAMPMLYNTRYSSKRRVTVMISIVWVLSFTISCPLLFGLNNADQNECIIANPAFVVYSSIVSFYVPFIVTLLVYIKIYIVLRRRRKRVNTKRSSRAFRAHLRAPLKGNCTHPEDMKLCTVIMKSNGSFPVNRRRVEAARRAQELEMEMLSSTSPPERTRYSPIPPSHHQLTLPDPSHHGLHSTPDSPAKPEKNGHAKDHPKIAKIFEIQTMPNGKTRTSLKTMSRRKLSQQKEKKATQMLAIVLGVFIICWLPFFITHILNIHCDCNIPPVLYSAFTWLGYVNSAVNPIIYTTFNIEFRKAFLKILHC
Chain of 5-hydroxytryptamine receptor 7 (Homo sapiens) (P34969 whole entry): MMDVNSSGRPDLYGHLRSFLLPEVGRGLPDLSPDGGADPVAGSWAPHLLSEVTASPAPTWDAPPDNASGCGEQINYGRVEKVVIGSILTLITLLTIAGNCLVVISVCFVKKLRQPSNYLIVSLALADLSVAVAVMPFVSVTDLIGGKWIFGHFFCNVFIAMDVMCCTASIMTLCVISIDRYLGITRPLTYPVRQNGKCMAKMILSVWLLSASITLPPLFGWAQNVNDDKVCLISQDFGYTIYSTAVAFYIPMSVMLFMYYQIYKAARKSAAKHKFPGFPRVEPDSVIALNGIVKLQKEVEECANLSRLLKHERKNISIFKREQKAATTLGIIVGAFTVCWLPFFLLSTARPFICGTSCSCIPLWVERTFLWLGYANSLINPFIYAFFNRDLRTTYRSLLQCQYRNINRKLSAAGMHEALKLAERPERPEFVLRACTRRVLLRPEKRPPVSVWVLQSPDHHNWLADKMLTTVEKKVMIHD
Chain of D(3) dopamine receptor (Homo sapiens) (P35462 whole entry): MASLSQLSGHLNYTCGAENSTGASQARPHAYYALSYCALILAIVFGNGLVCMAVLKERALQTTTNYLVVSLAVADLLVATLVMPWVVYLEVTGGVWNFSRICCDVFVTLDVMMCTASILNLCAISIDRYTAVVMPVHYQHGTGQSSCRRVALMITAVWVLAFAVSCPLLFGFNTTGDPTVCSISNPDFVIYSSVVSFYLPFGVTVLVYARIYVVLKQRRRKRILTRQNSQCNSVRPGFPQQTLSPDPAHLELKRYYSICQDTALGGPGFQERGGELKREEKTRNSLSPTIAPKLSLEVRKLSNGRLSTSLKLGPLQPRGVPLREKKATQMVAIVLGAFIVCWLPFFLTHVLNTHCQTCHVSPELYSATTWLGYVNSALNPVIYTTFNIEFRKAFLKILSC
Chain of 5-hydroxytryptamine receptor 6 (Homo sapiens) (P50406 whole entry): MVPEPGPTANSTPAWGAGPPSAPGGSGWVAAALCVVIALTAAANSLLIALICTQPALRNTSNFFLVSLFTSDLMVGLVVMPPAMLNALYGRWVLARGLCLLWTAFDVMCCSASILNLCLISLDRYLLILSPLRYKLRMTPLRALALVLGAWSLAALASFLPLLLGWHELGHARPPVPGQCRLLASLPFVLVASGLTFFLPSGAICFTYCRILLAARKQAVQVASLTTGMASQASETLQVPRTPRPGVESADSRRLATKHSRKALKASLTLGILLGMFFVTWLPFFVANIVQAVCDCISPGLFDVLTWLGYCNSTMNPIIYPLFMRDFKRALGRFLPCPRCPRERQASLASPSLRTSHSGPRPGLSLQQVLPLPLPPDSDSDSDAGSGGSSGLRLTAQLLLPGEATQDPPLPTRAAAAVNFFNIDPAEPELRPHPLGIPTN
Chain of 5-hydroxytryptamine receptor 2A (Homo sapiens) (P28223 whole entry): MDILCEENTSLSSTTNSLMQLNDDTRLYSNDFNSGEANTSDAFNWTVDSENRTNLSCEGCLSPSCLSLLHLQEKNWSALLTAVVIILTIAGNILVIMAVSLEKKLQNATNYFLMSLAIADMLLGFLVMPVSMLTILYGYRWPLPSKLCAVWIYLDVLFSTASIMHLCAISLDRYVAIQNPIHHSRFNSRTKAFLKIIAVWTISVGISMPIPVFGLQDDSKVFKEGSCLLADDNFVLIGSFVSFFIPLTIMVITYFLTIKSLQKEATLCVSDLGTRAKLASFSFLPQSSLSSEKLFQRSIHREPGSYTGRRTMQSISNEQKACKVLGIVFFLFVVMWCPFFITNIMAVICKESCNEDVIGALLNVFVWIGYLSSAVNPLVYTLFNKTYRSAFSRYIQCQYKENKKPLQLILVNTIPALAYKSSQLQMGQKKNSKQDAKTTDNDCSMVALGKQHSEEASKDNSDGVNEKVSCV
Chain of Histamine H1 receptor (Homo sapiens) (P35367 whole entry): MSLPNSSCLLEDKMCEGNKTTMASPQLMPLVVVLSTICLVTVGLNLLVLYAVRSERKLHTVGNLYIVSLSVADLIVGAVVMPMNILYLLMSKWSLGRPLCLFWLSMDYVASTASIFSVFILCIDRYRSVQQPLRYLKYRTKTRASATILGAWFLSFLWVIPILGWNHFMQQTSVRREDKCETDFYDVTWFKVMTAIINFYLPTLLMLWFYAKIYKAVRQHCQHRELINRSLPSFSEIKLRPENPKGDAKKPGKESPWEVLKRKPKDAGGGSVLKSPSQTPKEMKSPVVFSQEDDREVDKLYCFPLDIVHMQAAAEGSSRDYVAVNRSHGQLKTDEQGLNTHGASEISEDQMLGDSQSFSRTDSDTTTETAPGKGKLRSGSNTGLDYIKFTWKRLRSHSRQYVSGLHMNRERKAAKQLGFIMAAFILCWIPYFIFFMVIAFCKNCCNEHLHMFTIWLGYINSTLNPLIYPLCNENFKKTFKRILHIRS

Consider `COc1ccccc1N1CCN(CCCCN2C(=O)NC3(CCCc4ccccc43)C2=O)CC1` (stereo not given), for which the inhibition in assay [1] worked out at 91%; in [2] it was 29%; in assay [3] it was 63%; in [7] it was 99%; in [8], 94%; in [9], 97%. Also, the inhibition is 69% in assay [10]; 53% in assay [11]; 98% in assay [12]; 94% in assay [13]; 84% in [16]; 101% in assay [17]. Besides, the inhibition in assay [18] was 79%. In addition, the Activity in assay [4] stood at 1%; in assay [5], 0%; in [6] it was 26%; in [14], 6%; in assay [15] it was 20%; in assay [19], 24%.
As for `O=C1NC2(CCCc3ccccc32)C(=O)N1CCCCN1CCN(c2cccc(Cl)c2)CC1` (stereo not given), the inhibition in [2] was 37%; in assay [7], 100%; in assay [8] it was 93%; in [9], 77%; in assay [10], 95%; in [12] it was 99%.
As for `COc1ccccc1N1CCN(CCCCN2C(=O)NC3(CCc4ccccc43)C2=O)CC1` (stereo not given), the inhibition in [1] turned out to be 85%; in [2], 3%; in assay [3], 58%; in assay [7], 98%; in [8] it was 96%; in [9], 96%. Also, the inhibition was found to be 100% in [10]; 66% in assay [11]; 103% in assay [12]; 95% in [13]; 75% in [16]; 102% in [17]. Moreover, in assay [18], the inhibition was determined as 69%. In addition, the Activity came out at 2% in [4]; 1% in [5]; 37% in assay [6]; 6% in [14]; 15% in assay [15]; 20% in assay [19].
Take `O=C1NC2(CCc3ccccc32)C(=O)N1CCCCN1CCN(c2cccc(Cl)c2)CC1` (stereo not given): the inhibition in assay [2] is 23%; in assay [7], 99%; in assay [8] it was 97%; in [9], 75%; in [10] it was 98%; in assay [12], 103%.
